# Source: PubChem BioAssay
# Most compounds without a hit are left out; they make up all but 2.3% or so of the library.
# TRPC6 activator: activators of mouse TRPC6 channel | HEK293-TRPC6 membrane potential dye fluorescence; active compounds read high | B-score at 10 µM | Q61143 | AID 2550 | hit rate 0.13% among 310,000;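 active means B-score of the integrated fluorescence ratio above library mean plus 3 SD, and starting fluorescence ratio within library mean plus 5 SD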;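 further: higher score means more depolarization so channel activation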
# Target sequence (Q61143 whole entry, looked up): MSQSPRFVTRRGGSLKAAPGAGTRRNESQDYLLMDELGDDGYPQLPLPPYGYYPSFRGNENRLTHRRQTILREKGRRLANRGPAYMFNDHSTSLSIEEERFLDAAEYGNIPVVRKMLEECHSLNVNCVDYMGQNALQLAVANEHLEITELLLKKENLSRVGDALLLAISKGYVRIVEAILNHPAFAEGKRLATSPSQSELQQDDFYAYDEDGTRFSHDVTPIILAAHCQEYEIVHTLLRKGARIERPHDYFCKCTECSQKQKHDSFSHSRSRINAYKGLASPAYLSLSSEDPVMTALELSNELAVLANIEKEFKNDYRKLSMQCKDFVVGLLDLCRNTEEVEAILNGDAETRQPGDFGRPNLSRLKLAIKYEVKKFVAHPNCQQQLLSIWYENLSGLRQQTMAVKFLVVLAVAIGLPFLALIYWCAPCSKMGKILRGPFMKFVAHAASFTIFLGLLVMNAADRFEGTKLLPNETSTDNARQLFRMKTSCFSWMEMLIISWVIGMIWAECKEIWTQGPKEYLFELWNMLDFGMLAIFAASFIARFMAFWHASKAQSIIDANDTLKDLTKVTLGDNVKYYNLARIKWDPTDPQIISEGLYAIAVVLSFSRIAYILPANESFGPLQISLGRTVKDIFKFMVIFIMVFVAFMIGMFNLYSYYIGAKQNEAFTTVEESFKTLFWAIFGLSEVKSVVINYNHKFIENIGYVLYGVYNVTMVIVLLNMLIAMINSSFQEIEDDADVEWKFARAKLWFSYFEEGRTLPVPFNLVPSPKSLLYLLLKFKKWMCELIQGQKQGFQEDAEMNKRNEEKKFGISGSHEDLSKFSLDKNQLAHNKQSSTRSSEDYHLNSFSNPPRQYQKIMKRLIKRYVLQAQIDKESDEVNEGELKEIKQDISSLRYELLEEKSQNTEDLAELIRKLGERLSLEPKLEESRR
# TRPC4 act: opens the mouse TRPC4 cation channel; AID 2237; B-score at 10 µM; hit rate 0.49% among 310,000; HEK293 TRPC4beta/mu-opioid, Fluo4 calcium fluorescence; active compounds read high;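 active means B-score above 5 SD of library B-scores, and initial fluorescence ratio not above library mean plus 5 SD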;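 further: positive B-score marks a calcium rise read as TRPC4 activation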
#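 Assay system – TRPC4beta and mu-opioid receptor HEK293 stable cells · Measured by – Fluo4 fluorescence, kinetic · Schedule – dye loading 45 min room temperature, 110 s kinetic read · Read-out – B-scored integrated calcium fluorescence ratio · Controls – buffer and maximal DAMGO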
# TRPC4 potent: allosteric potentiators of mouse TRPC4 channel | B-score at 10 µM | HEK293 TRPC4beta/mu-opioid, DAMGO EC20, Fluo-4 Ca2+ flux; active compounds read high | hit rate 0.42% among 310,000 | Q9QUQ5;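 active means B-score of calcium response area above 5 SD of library B-scores, with initial fluorescence ratio within 5 SD of library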;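 further: B-score of integrated fluorescence ratio over time as area under calcium response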
# TRPC4 inh: inhibitors of mouse TRPC4 channel. B-score at 10 µM. Q9QUQ5. HEK293 TRPC4beta/mu-opioid, DAMGO-evoked Fluo4 calcium flux; active compounds read low. AID 2247. hit rate 0.39% among 300,000;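 active means B-score over 3 SD under the library average, no early fluorescence shift, positive overall ratio signal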
#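 Assay system: HEK293 cells with stable TRPC4beta plus mu-opioid receptor expression; Probe or stimulus: DAMGO in two steps, submaximal then maximal; Dosing: single-point compound dosing; Measured by: Fluo4 calcium-dye fluorescence, kinetic read; Read-out basis: B score from integrated Fluo4 fluorescence ratio.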
# TRPC6 inhibitor: inhibitors of mouse TRPC6 channel | hit rate 1.1% among 310,000 | B-score at 10 µM | Q61143 | HEK293-TRPC6, membrane potential dye, ACh-evoked depolarization; active compounds read low;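 active means B-score under library mean minus 3 SD, initial fluorescence not abnormally high, positive integrated signal ratio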;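 further: B-score derived from integrated fluorescence ratio over the kinetic read; more negative B-score means stronger inhibition of depolarization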
# TRPC4 sel inh 2: second check of whether TRPC6 inhibitors also affect mouse TRPC4. shares compounds with TRPC6 inhibitor. HEK293 TRPC4/MOR, membrane potential dye fluorescence; channel activated by saturating DAMGO dose. inhibition, % at 10 µM. hit rate 42% among 920. AID 2776;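 active means compounds whose fluorescence signal differed from control wells by over 3 SD, either direction, in both duplicate plates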
# TRPC4 spec: tests whether TRPC6 inhibitors also affect mouse TRPC4. AID 2777. HEK293 TRPC4/mu-opioid, membrane potential fluorescence. shares compounds with TRPC6 inhibitor. hit rate 61% among 920. activity change, negative = inhibition, % at 10 µM;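 active means rise or fall in signal beyond 3 SD of buffer-only wells in both replicate plates, either sign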;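 further: integrated kinetic ratio of fluorescence range over baseline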
# HEK293 MPD ctr 2-1: second check of TRPC6 inhibitor effects in parental HEK293 cells. shares compounds with TRPC6 inhibitor. parental HEK293 membrane potential dye fluorescence; maximal acetylcholine challenge after compound addition. signal change vs control, % at 10 µM. hit rate 31% among 920. AID 2779;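 active means membrane potential signal moving either way by over 3 SD of the maximum-effect control, in both duplicate plates, meaning non-specific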
# HEK293 MPD ctr-1: counter-screen for TRPC6 inhibitors: effect in parental HEK293 cells; shares compounds with TRPC6 inhibitor; parental HEK293 membrane potential dye fluorescence; membrane potential signal change, % at 10 µM; hit rate 60% among 920;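 active means membrane potential signal shifting up or down by more than 3 SD of buffer-only wells, on both duplicate plates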
# HEK293 MPD ctr-2: counter-screen for TRPC6 modulators: effect in parental HEK293 cells | shares compounds with TRPC6 inhibitor | membrane potential dye fluorescence | membrane potential signal change, % at 10 µM | hit rate 51% among 2,400 | AID 488924;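 active means membrane potential signal moves up or down beyond 5 SD from buffer-only wells, on both duplicate plates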
# HEK293 MPD ctr 2-2: second counter-screen for TRPC6 modulators: effect in parental HEK293 cells; membrane potential dye fluorescence; after compound, maximal acetylcholine stimulation; hit rate 14% among 2,400; shares compounds with TRPC6 inhibitor; inhibition, % at 10 µM;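 active means membrane potential signal drops by more than 5 SD from the mean control signal, in both duplicate plates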;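 further: plate controls were acetylcholine ECmax control wells for no effect and buffer only wells for full effect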
# TRPC4 ctr mod: selectivity of TRPC6 modulators against mouse TRPC4. hit rate 69% among 2,400. HEK293 TRPC4/mu-opioid, membrane potential fluorescence. percent change from control (negative = decrease, positive = increase), % at 10 µM. shares compounds with TRPC6 inhibitor;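 active means membrane potential signal moved up or down beyond 5 SD of buffer control wells, in both duplicate plates, actives on both sides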;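 further: plate controls were assay buffer wells for no effect and DAMGO maximal-effect wells for full effect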
# TRPC4/MOR inh 2: mouse TRPC4 off-target activity of TRPC6 modulators, second screen; shares compounds with TRPC6 inhibitor; HEK293 TRPC4/mu-opioid, membrane potential dye fluorescence; stimulated with maximal-effect DAMGO; inhibition, % at 10 µM; hit rate 55% among 2,400; AID 488928;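 active means drop in membrane potential signal beyond 5 SD of the control wells in both duplicate plates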;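 further: TRPC4 counter screen for TRPC6 hits run under conditions tuned for TRPC6 not TRPC4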
# TRPC6 block conf: confirmation of mouse TRPC6 inhibitors; HEK293-TRPC6, membrane potential dye, ACh-evoked depolarization; shares compounds with TRPC6 inhibitor; inhibition, % at 10 µM; hit rate 43% among 3,300;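 active means fluorescence ratio falls more than 5 SD below the full-stimulation control mean, in both duplicate runs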;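 further: integrated fluorescence ratio of peak minus minimum over baseline after agonist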
# TRPC6 act conf: mouse TRPC6 activator confirmation; shares compounds with TRPC6 inhibitor; HEK293-TRPC6 membrane potential dye fluorescence, FDSS; activation, % at 10 µM; hit rate 11% among 2,800;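 active means ratio signal rise beyond 5 SD above unstimulated control wells' mean, seen in both duplicate runs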;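 further: plate controls were buffer EC0 wells for no effect and acetylcholine ECmax response for full effect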
# * marks the source's active call; other numbers are inactive results; i = inactive; x = no result given.
SMILES,TRPC6 activator,TRPC4 act,TRPC4 potent,TRPC4 inh,TRPC6 inhibitor,HEK293 MPD ctr-2,HEK293 MPD ctr 2-2,TRPC4 ctr mod,TRPC4/MOR inh 2,TRPC6 block conf,TRPC6 act conf,others
Cn1c(=O)c2c(nc(N3CCCCCC3)n2CC(O)COc2ccccc2)n(C)c1=O (stereo not drawn),i,i,i,i,i,x,x,x,x,x,x,
CCn1c(N2CCN(S(=O)(=O)c3ccccc3)CC2)nc2ccccc21,i,i,i,i,i,x,x,x,x,x,x,
Cc1ccc(CCNC(=O)C2CCCN(S(=O)(=O)c3cccc4nsnc34)C2)cc1 (stereo not drawn),i,i,i,i,-5.95*,i,i,i,i,i,i,
COc1ccc(S(=O)(=O)N2CCC(C(=O)Nc3ccccc3N3CCCCC3)CC2)cc1OC,i,i,i,i,i,x,x,x,x,x,x,
CCOc1cc(CNCCCN2CCOCC2)cc(Cl)c1OCC(=O)NC(C)(C)C,i,i,i,i,i,x,x,x,x,x,x,
COc1ccc(Nc2ccc(S(=O)(=O)N3CCCCC3)cc2[N+](=O)[O-])cc1,i,i,26*,i,-5.27*,i,i,i,i,i,i,
CN(C)CCSc1nc(-c2ccccc2)nc2c1CCC2,i,i,i,i,i,x,x,x,x,x,x,
CC1C(=O)Nc2ccc(S(=O)(=O)Nc3ccccc3Br)cc2NC1=O (stereo not drawn),i,i,i,i,i,x,x,x,x,x,x,
COc1ccccc1N1CCN(C(=O)CN(C)S(=O)(=O)c2ccc3c(c2)c(=O)n(C)c(=O)n3C)CC1,i,i,i,i,i,x,x,x,x,x,x,
O=C(NCC1CCN(c2ccc(S(=O)(=O)N3CCOCC3)cc2)CC1)c1cccc(Cl)c1,i,i,i,i,-6.26*,i,i,-30.5%*,i,45.0%*,i,
COc1cc(OC)cc(C(=O)N2CCC(n3c(C)nc4cc(F)ccc43)CC2)c1,20.1*,i,i,i,i,i,i,i,i,x,163.0%*,
Cc1cccc(-c2cc3nc(C)cc(NCCCN(C)C)n3n2)c1,i,i,13*,i,-7.23*,-194.5%*,74.5%*,-40.0%*,60.5%*,55.5%*,i,
COc1ccc(Cl)cc1Nc1nc(N)c2ccccc2n1,i,i,i,i,-10.8*,x,x,x,x,80.9%*,i,TRPC4 sel inh 2=46.5%*;TRPC4 spec=-20.0%*;HEK293 MPD ctr 2-1=i;HEK293 MPD ctr-1=-185.0%*
O=C(COC(=O)c1ccc(Cl)cc1[N+](=O)[O-])NC(=O)c1ccccc1,i,i,i,i,-5.93*,i,i,i,i,i,i,
CNC(=O)c1cc2c(=O)n3cc(C)ccc3nc2n(C(C)C)c1=N,i,i,i,i,-7.45*,-157.0%*,111.0%*,-48.5%*,51.0%*,84.0%*,i,
Cc1ccc(NC(=O)COC(=O)C(NS(=O)(=O)c2ccc(Cl)cc2)C(C)O)cc1 (stereo not drawn),i,i,i,i,i,x,x,x,x,x,x,
Cc1ccc(C(C(=O)NC2CCCCC2)N(Cc2ccco2)C(=O)Cn2cnc3ccccc32)cc1 (stereo not drawn),16.8*,i,i,i,i,i,i,121.5%*,i,i,30.0%*,
Cc1nnc(SCC(=O)N2CCCC2)n(N)c1=O,i,i,i,i,i,x,x,x,x,x,x,
CC(CN1c2ccccc2Sc2ccccc21)N(C)C (stereo not drawn),i,i,i,i,-6.14*,i,93.5%*,8.0%*,32.0%*,72.0%*,i,
Cc1ccc(Cl)cc1NC(=O)CC(O)(C(F)(F)F)C(F)(F)F,i,i,i,i,-8.14*,x,x,x,x,110.1%*,x,TRPC4 sel inh 2=58.0%*;TRPC4 spec=41.3%*;HEK293 MPD ctr 2-1=-77.0%*;HEK293 MPD ctr-1=28.0%*
Clc1ccc2c(NCc3ccccc3)ccnc2c1,i,i,i,i,-5.49*,-98.5%*,i,-23.0%*,77.5%*,37.5%*,i,
CC(C)(C)n1ncc2c(=O)n(CC(=O)NCCc3ccccc3)cnc21,i,i,i,x,i,x,x,x,x,x,x,
O=C1CC(c2ccccc2)C(C(=O)Nc2ccccc2F)N1 (stereo not drawn),i,i,i,i,i,x,x,x,x,x,x,
CC(=O)NS(=O)(=O)c1ccc(NC(=O)c2cc3c(=O)n4ccccc4nc3s2)cc1,i,i,i,i,-7.92*,x,x,x,x,i,i,TRPC4 sel inh 2=73.5%*;TRPC4 spec=-35.2%*;HEK293 MPD ctr 2-1=30.0%*;HEK293 MPD ctr-1=-653.0%*
CN(C)c1ccc(NC(=O)CN2CCC(O)(c3ccccc3)CC2)cc1,i,i,i,i,i,x,x,x,x,x,x,
CCn1c2ccccc2c2cnc(N=CN(C)C)c(C#N)c21,i,i,i,i,i,x,x,x,x,x,x,
COc1ccc(CNC(=O)CN(CCC(C)C)S(=O)(=O)c2ccc3c(c2)OCCO3)cc1,i,i,i,i,i,x,x,x,x,x,x,
COc1ccccc1C(=O)NCC1CCN(c2ccc(S(=O)(=O)N3CCOCC3)cc2)CC1,i,i,i,i,-6.87*,x,x,x,x,55.4%*,i,TRPC4 sel inh 2=i;TRPC4 spec=8.9%*;HEK293 MPD ctr 2-1=10.0%*;HEK293 MPD ctr-1=5.1%*
COc1ccccc1/C=N/Nc1cc(C)nc2ccc(C)cc12,i,i,i,i,i,x,x,x,x,x,x,
COc1cc2ccccc2cc1C(=O)NC(=S)Nc1cccc(C(=O)O)c1C,i,i,i,i,i,x,x,x,x,x,x,
